Assay results: ChEMBL document CHEMBL1255516, “Identification of a new biaryl scaffold generating potent renin inhibitors” (Bioorg Med Chem Lett, 2010)

Assays:
[1] = Half life in Sprague-Dawley rat at 4 mg/kg, iv; format: ADME, organism-based; parameters: dose 4 mg/kg, route intravenous; settings: in vivo
In short: (§1)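 Sprague–Dawley rats dosed iv at 4 mpk as the HCl salt in 60% PEG 200/water, 1 ml/kg.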

Rattus norvegicus = assay: AUC in Sprague-Dawley rat at 30 mg/kg, po; settings: in vivo
[2] = Volume of distribution at steady state in Sprague-Dawley rat at 4 mg/kg, iv; format: ADME, organism-based; parameters: dose 4 mg/kg, route intravenous; settings: in vivo, read-out: Vdss; in short: as §1
Renin [3] = target: T1, Renin (Homo sapiens, UniProt P00797); assay: Inhibition of human recombinant renin in plasma
T1 sequence (P00797 whole entry): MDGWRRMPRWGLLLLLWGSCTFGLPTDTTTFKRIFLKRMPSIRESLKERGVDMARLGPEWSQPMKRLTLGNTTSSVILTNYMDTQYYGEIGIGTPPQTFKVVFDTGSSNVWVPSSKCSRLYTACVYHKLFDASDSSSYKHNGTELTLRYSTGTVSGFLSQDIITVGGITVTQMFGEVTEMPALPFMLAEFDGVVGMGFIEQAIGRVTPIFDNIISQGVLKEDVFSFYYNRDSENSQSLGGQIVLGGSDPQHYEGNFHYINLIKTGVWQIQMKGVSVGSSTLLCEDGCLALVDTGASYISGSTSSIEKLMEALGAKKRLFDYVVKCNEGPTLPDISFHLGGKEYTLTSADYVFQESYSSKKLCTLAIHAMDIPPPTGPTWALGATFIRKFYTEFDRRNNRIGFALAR
In short: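 Pooled frozen human citrate plasma supplemented with recombinant human renin (150 pg/ml final). Inhibitor in DMSO at various concentrations added to a 7:1 mix of plasma and trapping anti-angiotensin I antibody (final antiserum 1:50,000) in Tris/EDTA, pH 7.2.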

Renin [4] = target: T1, Renin; assay: Inhibition of human recombinant renin in phosphate buffer
In short: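 Recombinant human renin in PBS with 1 mM EDTA, 0.1% BSA, pH 7.4, premixed at 4 °C with human tetradecapeptide(1–14) substrate (stock 5 μM in 10 mM HCl) and hydroxyquinoline sulfate (stock 30 mM). Compounds diluted in DMSO were added, then incubated 3 h at 37 °C. Angiotensin I accumulation was measured; IC50 from % inhibition curve fit, mean of at least two experiments.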

[5] = Clearance in Sprague-Dawley rat at 4 mg/kg, iv; format: ADME, organism-based; parameters: dose 4 mg/kg, route intravenous; settings: in vivo; in short: as §1
[6] = AUC in Sprague-Dawley rat at 30 mg/kg, po; settings: Sprague-Dawley, plasma
[7] = Oral bioavailability in Sprague-Dawley rat at 30 mg/kg; format: ADME, organism-based; settings: in vivo
In short: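 Sprague–Dawley rats dosed orally at 30 mpk as the HCl salt in 0.5% methocel, 5 ml/kg; iv reference dose 4 mpk in 60% PEG 200/water, 1 ml/kg.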

| Compound | IC50 (Renin [3]) | IC50 (Renin [4]) | also measured |
| --- | --- | --- | --- |
| COCCCc1ccc(Cl)c(CN(C(=O)[C@@H](CN)Cc2ccc(OCCOc3c(Cl)cc(C)cc3Cl)cc2)C2CC2)c1 |  |  | half-life [1]: 6 h; AUC (Rattus norvegicus): 8.3 µM·h; Vd [2]: 12 L/kg |
| Cc1cc(Cl)c(OCCOc2ccc(CC(CN)c3ccc(-c4ccccc4CCC(=O)N(C)C)cc3C)cc2)c(Cl)c1 (stereo not drawn) | 1110 nM |  |  |
| COC(=O)CCc1ccccc1-c1ccc(C(CN)Cc2ccc(OCCOc3c(Cl)cc(C)cc3Cl)cc2)c(C)c1 (stereo not drawn) | 141 nM | 0.09 nM |  |
| Cc1cc(Cl)c(OCCOc2ccc(CC(CN)c3ccc(-c4ccnc(N)c4)cc3C)cc2)c(Cl)c1 (stereo not drawn) | 228 nM | 1.7 nM |  |
| CC(=O)NCCCc1ccccc1-c1ccc(C(CN)Cc2ccc(OCCOc3c(Cl)cc(C)cc3Cl)cc2)c(C)c1 (stereo not drawn) | 131 nM | 0.97 nM |  |
| Cc1cc(Cl)c(OCCOc2ccc(CC(CN)c3ccc(-c4cncnc4)cc3C)cc2)c(Cl)c1 (stereo not drawn) | 614 nM | 4.9 nM |  |
| CC(=O)NCc1ccccc1-c1ccc(C(CN)Cc2ccc(OCCOc3c(Cl)cc(C)cc3Cl)cc2)c(C)c1 (stereo not drawn) | 138 nM | 2.1 nM |  |
| COCCCc1ccccc1-c1ccc(C(CN)Cc2ccc(OCCOc3c(Cl)cc(C)cc3Cl)cc2)c(C)c1 (stereo not drawn) |  | 0.44 nM |  |

The remaining compounds from weak to strong by IC50 (Renin [4]), led by results:

| IC50 (Renin [3]) | IC50 (Renin [4]) | Compound | also measured |
| --- | --- | --- | --- |
| 534 nM | 12.9 nM | COC(=O)Cc1ccccc1-c1ccc(C(CN)Cc2ccc(OCCOc3c(Cl)cc(C)cc3Cl)cc2)c(C)c1 (stereo not drawn) |  |
| 416 nM | 3.9 nM | Cc1cc(Cl)c(OCCOc2ccc(CC(CN)c3ccc(-c4cnc5cnccn45)cc3C)cc2)c(Cl)c1 (stereo not drawn) |  |
| 103 nM | 1.02 nM | Cc1cc(Cl)c(OCCOc2ccc(CC(CN)c3ccc(-c4ccccc4CCOC(N)=O)cc3C)cc2)c(Cl)c1 (stereo not drawn) |  |
|  | 0.52 nM | Cc1cc(Cl)c(OCCOc2ccc(CC(CN)c3ccc(-c4ccccc4Cl)cc3Cl)cc2)c(Cl)c1 (stereo not drawn) |  |
|  | 0.04 nM | CC(=O)NCCc1ccccc1-c1ccc(C(CN)Cc2ccc(OCCOc3c(Cl)cc(C)cc3Cl)cc2)c(C)c1 (stereo not drawn) | clearance [5]: 34 mL/min/kg; half-life [1]: 7 h; AUC [6]: 5.5 µM·h; Vd [2]: 9 L/kg; bioavailability [7]: 23% |
